Experimental data: article PMC3149718 (Molecular and cellular biochemistry, 2011)
Where a chain is given by its changes, count along the chain named. Values belong to the molecule of their own block, whether it stands above or below them.

Legend:
[1] = molecular target: T1, Cy3-labeled CPTI WT 89-residue peptide (Rattus norvegicus, UniProt P32198); assay: FRET between Cy3-labeled CPTI peptide and Cy5-labeled LCFA-CoA binding proteins; conditions: Cy5-labeled acceptor protein; for Sensitized Emission R (intermolecular distance): donor Cy3-CPTI WT
T1 sequence (P32198 381-469): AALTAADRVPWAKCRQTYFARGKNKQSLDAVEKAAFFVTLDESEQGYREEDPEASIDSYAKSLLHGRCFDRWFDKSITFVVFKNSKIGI

[2] = molecular target: T2, wild-type CPTI in mitochondria from yeast (Rattus norvegicus, UniProt P32198); assay: CPTI activity assay; assay type: biochemical
T2 sequence (P32198 1-773): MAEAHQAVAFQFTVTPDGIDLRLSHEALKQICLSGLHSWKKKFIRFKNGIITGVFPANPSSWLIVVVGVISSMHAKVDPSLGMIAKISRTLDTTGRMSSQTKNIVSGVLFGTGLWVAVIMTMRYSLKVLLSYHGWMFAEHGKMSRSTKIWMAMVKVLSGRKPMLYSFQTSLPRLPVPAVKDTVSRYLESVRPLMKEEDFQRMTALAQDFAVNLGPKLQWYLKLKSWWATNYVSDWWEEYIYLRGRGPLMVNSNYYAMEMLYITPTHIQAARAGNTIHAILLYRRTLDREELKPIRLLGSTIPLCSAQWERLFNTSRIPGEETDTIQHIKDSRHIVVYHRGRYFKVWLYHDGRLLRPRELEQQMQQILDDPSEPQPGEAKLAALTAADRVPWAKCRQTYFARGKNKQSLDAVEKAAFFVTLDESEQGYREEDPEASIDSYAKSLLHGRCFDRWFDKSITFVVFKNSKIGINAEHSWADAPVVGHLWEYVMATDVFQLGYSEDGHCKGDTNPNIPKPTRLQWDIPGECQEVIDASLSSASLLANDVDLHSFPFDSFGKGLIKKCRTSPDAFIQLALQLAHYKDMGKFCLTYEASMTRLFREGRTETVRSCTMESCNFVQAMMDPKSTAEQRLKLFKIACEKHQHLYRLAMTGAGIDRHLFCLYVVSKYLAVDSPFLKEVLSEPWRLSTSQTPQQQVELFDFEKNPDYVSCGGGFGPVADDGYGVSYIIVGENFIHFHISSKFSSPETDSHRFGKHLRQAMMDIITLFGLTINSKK
Outline: (§1)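 Mitochondria isolated from yeast strains expressing wild-type or mutant CPTI were assayed by forward exchange with L-[methyl-3H]carnitine at a fixed 1.0 mM carnitine, using 150 µg mitochondrial protein. […] Incubation was 5 min at 30°C and was stopped with 6% perchloric acid. Values are mean ± SE.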

[3] = molecular target: T3, W452A mutant CPTI in mitochondria from yeast (Rattus norvegicus, UniProt P32198, W452A); assay: CPTI activity assay; assay type: biochemical
T3 sequence (P32198 1-773 W452A): T2 sequence (P32198 1-773) with W452A
Outline: as §1

[4] = molecular target: T4, Cy3-labeled W452A 89-residue CPTI peptide (Rattus norvegicus, UniProt P32198, W452A); assay: FRET between Cy3-labeled CPTI peptide and Cy5-labeled LCFA-CoA binding proteins; conditions: donor Cy3-W452A, Cy5-labeled acceptor protein
T4 sequence (P32198 381-469 W452A): T1 sequence (P32198 381-469) with W72A

[5] = molecular target: T5, Cy3-labeled W391A 89-residue CPTI peptide (Rattus norvegicus, UniProt P32198, W391A); assay: as above; conditions: donor Cy3-W391A, Cy5-labeled acceptor protein
T5 sequence (P32198 381-469 W391A): T1 sequence (P32198 381-469) with W11A

[6] = molecular target: T6, W391A mutant CPTI in mitochondria from yeast (Rattus norvegicus, UniProt P32198, W391A); assay: CPTI activity assay; assay type: biochemical
T6 sequence (P32198 1-773 W391A): T2 sequence (P32198 1-773) with W391A
Outline: as §1

[7] = donor protein 15uM, palmitoyl-CoA to protein molar ratio 7.41
[8] = donor protein 30uM, palmitoyl-CoA to protein molar ratio 3.70
[9] = donor protein 60uM, palmitoyl-CoA to protein molar ratio 1.85

Molecule: CytoC: Cytochrome C purchased from Sigma Aldrich, used as control protein [reference compound]
Sensitized Emission Kd ([1]; donor Cy3-CPTI WT 30 nM, PBS 24°C): no FRET or binding was observed

CPTI activity, WT [2, 7]: 31.8 ± 2.1 nmol/min/mg | CPTI activity, WT [2, 8]: 27.6 ± 2.4 nmol/min/mg | CPTI activity, WT [2, 9]: 13.2 ± 0.1 nmol/min/mg | CPTI activity, W452A [3, 7]: 0.7 ± 0.2 nmol/min/mg | CPTI activity, W452A [3, 8]: 0.8 ± 0.2 nmol/min/mg | CPTI activity, W452A [3, 9]: 1.3 ± 0.1 nmol/min/mg | CPTI activity, W391A [6, 7]: 3.3 ± 0.1 nmol/min/mg | CPTI activity, W391A [6, 8]: 4.5 ± 0.9 nmol/min/mg | CPTI activity, W391A [6, 9]: 5.7 ± 0.1 nmol/min/mg
B1: ACBP: Mouse recombinant acyl CoA binding protein (protein)
chain: MSQAEFDKAAEEVKRLKTQPTDEEMLFIYSHFKQATVGDVNTDRPGLLDLKGKAKWDSWNKLKGTSKESAMKTYVEKVDELKKKYGI
modifications: Cy5 dye, approximately 1 dye per protein molecule (in the FRET assay only; unlabelled in circular dichroism)
Sensitized Emission R (intermolecular distance) [1]: 56 ± 1 Å | Sensitized Emission R (intermolecular distance) [4]: 65.8 ± 0.2 Å | Sensitized Emission R (intermolecular distance) [5]: 65 ± 1 Å

CPTI activity, WT [2, 7]: 39.3 ± 2.5 nmol/min/mg | CPTI activity, WT [2, 8]: 37.6 ± 0.1 nmol/min/mg | CPTI activity, WT [2, 9]: 34.0 ± 0.1 nmol/min/mg | CPTI activity, W452A [3, 7]: 0.9 ± 0.2 nmol/min/mg | CPTI activity, W452A [3, 8]: 1.1 ± 0.1 nmol/min/mg | CPTI activity, W452A [3, 9]: 1.6 ± 0.1 nmol/min/mg | CPTI activity, W391A [6, 7]: 4.2 ± 0.1 nmol/min/mg | CPTI activity, W391A [6, 8]: 5.9 ± 0.1 nmol/min/mg | CPTI activity, W391A [6, 9]: 7.4 ± 0.1 nmol/min/mg
B2: L-FABP: Mouse recombinant liver fatty acid binding protein, delipidated (protein)
chain: MNFSGKYQLQSQENFEPFMKAIGLPEDLIQKGKDIKGVSEIVHEGKKIKLTITYGPKVVRNEFTLGEECELETMTGEKVKAVVKLEGDNKMVTTFKGIKSVTELNGDTITNTMTLGDIVYKRVSKRI
modifications: Cy5 dye, approximately 1 dye per protein molecule (in the FRET assay only; unlabelled in circular dichroism)
Sensitized Emission R (intermolecular distance) [1]: 56 ± 3 Å | Sensitized Emission R (intermolecular distance) [4]: 82 ± 1 Å | Sensitized Emission R (intermolecular distance) [5]: 50 ± 2 Å

CPTI activity, WT [2, 7]: 31.7 ± 1.1 nmol/min/mg | CPTI activity, WT [2, 8]: 26.1 ± 1.1 nmol/min/mg | CPTI activity, WT [2, 9]: 16.5 ± 0.1 nmol/min/mg | CPTI activity, W452A [3, 7]: 0.8 ± 0.2 nmol/min/mg | CPTI activity, W452A [3, 8]: 1.2 ± 0.2 nmol/min/mg | CPTI activity, W452A [3, 9]: 0.9 ± 0.2 nmol/min/mg | CPTI activity, W391A [6, 7]: 4.7 ± 0.1 nmol/min/mg | CPTI activity, W391A [6, 8]: 5.7 ± 0.2 nmol/min/mg | CPTI activity, W391A [6, 9]: 4.5 ± 0.1 nmol/min/mg
B3: SCP-2: Human recombinant sterol carrier protein-2 (protein, UniProt P22307 1-547, looked up)
Sterol carrier protein 2: MSSSPWEPATLRRVFVVGVGMTKFVKPGAENSRDYPDLAEEAGKKALADAQIPYSAVDQACVGYVFGDSTCGQRAIYHSLGMTGIPIINVNNNCATGSTALFMARQLIQGGVAECVLALGFEKMSKGSLGIKFSDRTIPTDKHVDLLINKYGLSAHPVAPQMFGYAGKEHMEKYGTKIEHFAKIGWKNHKHSVNNPYSQFQDEYSLDEVMASKEVFDFLTILQCCPTSDGAAAAILASEAFVQKYGLQSKAVEILAQEMMTDLPSSFEEKSIIKMVGFDMSKEAARKCYEKSGLTPNDIDVIELHDCFSTNELLTYEALGLCPEGQGATLVDRGDNTYGGKWVINPSGGLISKGHPLGATGLAQCAELCWQLRGEAGKRQVPGAKVALQHNLGIGGAVVVTLYKMGFPEAASSFRTHQIEAVPTSSASDGFKANLVFKEIEKKLEEEGEQFVKKIGGIFAFKVKDGPGGKEATWVVDVKNGKGSVLPNSDKKADCTITMADSDFLALMTGKMNPQSAFFQGKLKITGNMGLAMKLQNLQLQPGNAKL
modifications: Cy5 label
